We go through 4 compounds from ChEMBL document CHEMBL1147350, “Sesquiterpene-derived metabolites from the deep water marine sponge Poecillastra sollasi” (J Nat Prod, 1993).

Converted amounts (≈) assume the structure as drawn.

Experiment [1] deals with P388. Description: Cytotoxicity against mouse P388 cells by MTT assay. It is filed as functional, cell-based. (In general: Tetrazolium assays rely on reduction of a dye to a coloured formazan, in cell work by metabolically active cells.)
Experiment [2] relates to A549. The experiment can be described thus: Cytotoxicity against human A549 cells by MTT assay. It is filed as functional, cell-based.
Experiment [3] concerns Candida albicans. The experiment can be described thus: Antifungal activity against Candida albicans ATCC 44506 after 24 hrs by standard microdilution broth technique. It is filed as functional. To be noted: ATCC 44506, 24 h. The gist of the method: (§1)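 Broth microdilution MIC in 50 μl total volume. C. albicans ATCC 44506 grown in Sabouraud dextrose broth at 37° for 24 h; Cr. neoformans ATCC 32045 in Emmon's modification of Sabouraud dextrose broth at 37° for 48 h. MIC taken as lowest drug concentration giving complete growth inhibition.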
On the technique in general: Broth dilution looks for growth in wells or tubes with falling amounts of substance.

The test system of experiment [4] is Cryptococcus neoformans. Description: Antifungal activity against Cryptococcus neoformans ATCC 32045 after 48 hrs by standard microdilution broth technique. It is filed as functional. To be noted: ATCC 32045, 48 h. The essentials: as §1
Experiment [5] can be described thus: Displacement of [125I]angiotensin 2 from angiotensin 2 receptor in rat aorta smooth muscle cell membrane by genesys gamma counting. The essentials: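 Duplicate tubes: 0.88 nM (final) [125I]angiotensin II, membranes 75–125 μg/ml protein, 3 h at 25°; nonspecific with 1 μM unlabeled angiotensin II. GF/C filtration, gamma counting, nonlinear regression.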
On the technique in general: In a radioligand displacement assay an active substance lowers the binding of a labelled ligand.

One may read the IC50 as the concentration at which inhibition is half-maximal. What is called MIC is the lowest concentration found to suppress growth. A high value points to a less susceptible organism.

Regarding `CC1=CCC[C@@H](C)[C@]1(C)CC/C(C)=C/C(=O)N[C@@H]1CCCNC1=O` [SOLLASIN B], the results for the half-inhibitory concentration (IC50) in experiment [1] and in experiment [2] were 6 µg/mL (≈ 18 µM) and 17 µg/mL (≈ 51.1 µM), respectively. For the same compound, the results for the MIC in experiment [3] and in experiment [4] were 125 µg/mL (≈ 376 µM) and 31.2 µg/mL (≈ 93.8 µM), respectively.

As for `CC1=CCC[C@@H](C)[C@]1(C)CC/C(C)=C/C(=O)N[C@@H]1CCCCNC1=O` [SOLLASIN C], the 50% inhibitory concentration (IC50) in experiment [5] turned out to be 63 µM; in experiment [1] it was 8.4 µg/mL (≈ 24.2 µM); in experiment [2] it was 11 µg/mL (≈ 31.7 µM). For the same compound, the minimal inhibitory concentration (MIC) in experiment [3] is 31.2 µg/mL (≈ 90 µM); in experiment [4] it was 15.6 µg/mL (≈ 45 µM).

Regarding `COc1cc(/C=C(\C)CC[C@]2(C)C(C)=CCC[C@H]2C)oc(=O)c1` [SOLLASIN D], the values for the IC50 in experiment [5], in experiment [1] and in experiment [2] were 42 µM, 5.5 µg/mL (≈ 17.4 µM) and 11.3 µg/mL (≈ 35.7 µM), respectively.

Take `CC1=CC(=O)CC(C)(CC[C@]2(C)C(C)=CCC[C@H]2C)O1` (some centres undefined) [SOLLASIN E]: the minimal inhibitory concentration (MIC) in experiment [3] and in experiment [4] was 25 µg/mL (≈ 90.4 µM) in each case.
